The structures appear in SMILES notation. Calls of active or inactive are those of the source. No cut-off for these calls is given here.

One compound from ChEMBL document CHEMBL2150950, “Effect of 4-aryl-2-methyl-5-nitro-1,4-dihydropyridine-3-carboxylates on the guinea pig papillary muscle and isolated human vena saphena magna that is used for coronary artery bypass grafting” (2011) can be followed below.

The nature of assay [1]: Vasodilatory activity in human vena saphena magna assessed as reduction in phenylephrine-induced smooth muscle contraction at 0.1 uM. The format is functional. Also on record: scale not given: the % may be the effect or the level left. A digest of the protocol: (§1)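 Saphenous vein rings came from 37 CABG patients. They were bathed in Tyrode's solution (mM: NaCl 137, KCl 5.4, CaCl2 1.8, MgCl2 0.9, Tris HCl 10, glucose 5; pH 7.4), equilibrated 45–60 min and washed every 15 min. Rings were precontracted with 10^-4 M phenylephrine, then given cumulative test agent at 10^-7 to 10^-4 M. Isometric relaxation was recorded, as means ± SE.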

A short description of assay [2]: Vasodilatory activity in human vena saphena magna assessed as relaxation of phenylephrine-induced smooth muscle contraction at 10^-7 to 10^-4 M. The format is functional. The essentials:
as §1

A short description of assay [3]: Ionotropic effect in guinea pig ventricle papillary muscles assessed as lengthening of 90% repolarized cardiac action potential duration time at 10^-6 M by microelectrode technique relative to untreated control (reference value: 209 to 222 APD50 ms) in presence of 3.1 x 10^-6 M inward rectifier current blocker BaCl2. The format is functional, Cavia porcellus.
Assay [4] can be described thus: Ionotropic effect in guinea pig ventricle papillary muscles assessed as lengthening of 25% repolarized cardiac action potential duration time at 10^-6 M by microelectrode technique relative to untreated control (reference value: 120 to 131 APD25 ms) in presence of 3.1 x 10^-6 M inward rectifier current blocker BaCl2. The format is functional, Cavia porcellus.
Assay [5] can be described thus: Ionotropic effect in guinea pig ventricle papillary muscles assessed as lengthening of 10% repolarized cardiac action potential duration time at 10^-4 M by microelectrode technique relative to untreated control (reference value: 52 to 54 APD10 ms) in presence of 3.1 x 10^-6 M inward rectifier current blocker BaCl2. The assay is classed as functional, Cavia porcellus.

A short description of assay [6]: Ionotropic effect in guinea pig ventricle papillary muscles assessed as lengthening of 90% repolarized cardiac action potential duration time at 10^-5 M by microelectrode technique relative to untreated control (reference value: 209 to 222 APD50 ms) in presence of 1 x 10^-6 M IKr channel blocker Sotalol. The assay is classed as functional, Cavia porcellus.
Assay [7] is described as follows: Ionotropic effect in guinea pig ventricle papillary muscles assessed as lengthening of 90% repolarized cardiac action potential duration time at 10^-6 M by microelectrode technique relative to untreated control (reference value: 209 to 222 APD50 ms) in presence of 1 x 10^-6 M IKr channel blocker Sotalol. The format is functional, Cavia porcellus.
A short description of assay [8]: Ionotropic effect in guinea pig ventricle papillary muscles assessed as lengthening of 90% repolarized cardiac action potential duration time at 10^-7 M by microelectrode technique relative to untreated control (reference value: 209 to 222 APD50 ms) in presence of 1 x 10^-6 M IKr channel blocker Sotalol. The format is functional, Cavia porcellus.
Assay [9] can be described thus: Ionotropic effect in guinea pig ventricle papillary muscles assessed as lengthening of 50% repolarized cardiac action potential duration time at 10^-5 M by microelectrode technique relative to untreated control (reference value: 180 to 192 APD50 ms) in presence of 1 x 10^-6 M IKr channel blocker Sotalol. The format is functional, Cavia porcellus.
The nature of assay [10]: Ionotropic effect in guinea pig ventricle papillary muscles assessed as lengthening of 25% repolarized cardiac action potential duration time at 10^-4 M by microelectrode technique relative to untreated control (reference value: 120 to 131 APD25 ms) in presence of 1 x 10^-6 M IKr channel blocker Sotalol. The format is functional, Cavia porcellus.
Assay [11] can be described thus: Ionotropic effect in guinea pig ventricle papillary muscles assessed as lengthening of 10% repolarized cardiac action potential duration time at 10^-7 M by microelectrode technique relative to untreated control (reference value: 52 to 54 APD10 ms) in presence of 1 x 10^-6 M IKr channel blocker Sotalol. The assay is classed as functional, Cavia porcellus.
Assay [12] is described as follows: Ionotropic effect in guinea pig right ventricle papillary muscles assessed as contraction force at 10^-7 M by force transduction assay relative to untreated control (reference value: 100%) in presence of 1 x 10^-6 M IKr channel blocker Sotalol. The assay is classed as functional, Cavia porcellus, Heart right ventricle.
The nature of assay [13]: Ionotropic effect in guinea pig ventricle papillary muscles assessed as lengthening of 90% repolarized cardiac action potential duration time at 10^-6 M by microelectrode technique relative to untreated control (reference value: 209 to 222 APD50 ms) in presence of 2 x 10^-5 M KATP channel blocker glibenclamide. The assay is classed as functional, Cavia porcellus.
A short description of assay [14]: Ionotropic effect in guinea pig ventricle papillary muscles assessed as lengthening of 50% repolarized cardiac action potential duration time at 10^-6 M by microelectrode technique relative to untreated control (reference value: 180 to 192 APD50 ms) in presence of 2 x 10^-5 M KATP channel blocker glibenclamide. The assay is classed as functional, Cavia porcellus.

Assay [15] is described as follows: Ionotropic effect in guinea pig ventricle papillary muscles assessed as lengthening of 10% repolarized cardiac action potential duration time at 10^-6 M by microelectrode technique relative to untreated control (reference value: 52 to 54 APD10 ms) in presence of 2 x 10^-5 M KATP channel blocker glibenclamide. The format is functional, Cavia porcellus.
The nature of assay [16]: Ionotropic effect in guinea pig right ventricle papillary muscles assessed as contraction force at 10^-4 M by force transduction assay relative to untreated control (reference value: 100%) in presence of 2 x 10^-5 M KATP channel blocker glibenclamide. The assay is classed as functional, Cavia porcellus, Heart right ventricle.
Assay [17] is described as follows: Ionotropic effect in guinea pig right ventricle papillary muscles assessed as contraction force at 10^-5 M by force transduction assay relative to untreated control (reference value: 100%) in presence of 2 x 10^-5 M KATP channel blocker glibenclamide. The assay is classed as functional, Cavia porcellus, Heart right ventricle.
Assay [18] in a line: Ionotropic effect in guinea pig right ventricle papillary muscles assessed as contraction force at 10^-6 M by force transduction assay relative to untreated control (reference value: 100%) in presence of 2 x 10^-5 M KATP channel blocker glibenclamide. The format is functional, Cavia porcellus, Heart right ventricle.
Assay [19] in a line: Ionotropic effect in guinea pig right ventricle papillary muscles assessed as contraction force at 10^-7 M by force transduction assay relative to untreated control (reference value: 100%) in presence of 2 x 10^-5 M KATP channel blocker glibenclamide. The format is functional, Cavia porcellus, Heart right ventricle.
Assay [20] is described as follows: Ionotropic effect in guinea pig ventricle papillary muscles assessed as lengthening of 90% repolarized cardiac action potential duration time at 10^-7 M by microelectrode technique relative to untreated control (reference value: 132 to 176 APD50 ms). The format is functional, Cavia porcellus, Papillary muscle.
Assay [21] can be described thus: Ionotropic effect in guinea pig ventricle papillary muscles assessed as lengthening of 50% repolarized cardiac action potential duration time at 10^-6 M by microelectrode technique relative to untreated control (reference value: 132 to 176 APD50 ms). The assay is classed as functional, Cavia porcellus, Papillary muscle.
Assay [22] in a line: Ionotropic effect in guinea pig ventricle papillary muscles assessed as lengthening of 25% repolarized cardiac action potential duration time at 10^-4 M by microelectrode technique relative to untreated control (reference value: 84 to 104 APD25 ms). The format is functional, Cavia porcellus, Papillary muscle.
A short description of assay [23]: Ionotropic effect in guinea pig ventricle papillary muscles assessed as lengthening of 25% repolarized cardiac action potential duration time at 10^-6 M by microelectrode technique relative to untreated control (reference value: 84 to 104 APD25 ms). The format is functional, Cavia porcellus, Papillary muscle.
A short description of assay [24]: Ionotropic effect in guinea pig ventricle papillary muscles assessed as lengthening of 25% repolarized cardiac action potential duration time at 10^-7 M by microelectrode technique relative to untreated control (reference value: 84 to 104 APD25 ms). The assay is classed as functional, Cavia porcellus, Papillary muscle.

In the case of `CCCOCCOC(=O)C1=C(C)NC=C([N+](=O)[O-])C1c1ccccc1OC(F)F` (centres undefined), the Activity was determined as 26% in assay [1]; 85% in assay [12]; 211% in [16]; 163% in [17]; 120% in assay [18]; 103% in [19]. Further, the result in assay [2] was Active. The Time in [3] is 250.7 ms; in [4], 149.7 ms; in [5], 61.36 ms; in [6], 227.7 ms; in assay [7], 224 ms; in [8] it was 224.4 ms. Also, the Time amounted to 199 ms in assay [9]; 142 ms in assay [10]; 54.2 ms in assay [11]; 247 ms in [13]; 219 ms in [14]; 59.6 ms in assay [15]. Moreover, the Time came to 221.6 ms in [20]; 196 ms in [21]; 146.9 ms in assay [22]; 118.6 ms in [23]; 112.7 ms in assay [24].
